According to ChEMBL document CHEMBL2029282, “Synthesis and characterization of 2'-C-Me branched C-nucleosides as HCV polymerase inhibitors” (Bioorg Med Chem Lett, 2012):

Experiments:
[1] = Cytotoxicity against human HuH7 cells after 24 hrs by MTS assay; assay type: cell-based, Huh-7
Hepatitis C virus [2] = assay: Inhibition of HCV genotype 1b NS5B after 90 mins; parameters: species or system Hepatitis C virus subtype 1b; conditions: 1.5 h
Hepatitis C virus [3] = assay: Antiviral activity against HCV genotype 1b infected in human HuH7 cells assessed as cytoprotection after 24 hrs; assay type: functional, organism-based, Hepacivirus hominis; conditions: Huh-7, 24 h
adenosine deaminase = assay: Stability of the compound assessed as compound remaining at 10 uM after 60 mins in presence of bovine adenosine deaminase; assay type: ADME; conditions: cattle, read-out: Stability
How it was run: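 Nucleosides (10 µM) were incubated at 37 °C with 0.0125 U/mL bovine adenosine deaminase in 0.01 M potassium phosphate pH 6.0 and sampled over 1 h. Reactions were quenched with ice-cold methanol containing 0.2% formic acid. Nucleoside was quantified by LC with triple-quadrupole MS in positive-ion MRM mode, and percent remaining taken at 60 min. Values are the mean of 2 independent experiments in duplicate.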

[4] = Plasma clearance in rat; assay type: ADME, organism-based
Rattus norvegicus [5] = assay: Prodrug activation in Sprague-Dawley rat liver assessed as compound triphosphate form at 5 mg/kg, po after […]; assay type: organism-based; parameters: dose 5 mg/kg, route oral; conditions: in vivo
How it was run: (§1)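 Groups of 12 Golden Syrian hamsters or Sprague–Dawley rats were dosed orally with nucleoside in water. Doses were 20 or 10 mg/kg in hamsters and 2 or 5 mg/kg in rats. Livers were harvested under isoflurane at 1, 4, 8 and 12 h and snap-frozen. Homogenate supernatant was dried, reconstituted in 1 mM ammonium phosphate pH 7.0, and triphosphate measured by LC/MS/MS, with endogenous ATP checked for stability. Values are mean±SD from 3 livers per time point.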

[6] = Elimination half life in beagle dog plasma at 0.5 mg/kg, iv after 24 hrs by LC-MS/MS analysis; assay type: ADME, organism-based, Canis lupus familiaris; parameters: dose 0.5 mg/kg, route intravenous
How it was run: (§2)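 Groups of 3 non-naive male beagle dogs received one dose as a solution in 5/5/5/85 ethanol/[…]/polyethylene glycol/50 mM aqueous citrate buffer (pH 3.3). Dosing was either 0.5 mg/kg by IV infusion or 1 mg/kg orally. EDTA-K3 plasma was sampled over 24 h, precipitated with acetonitrile (60% final), dried, reconstituted in 20% acetonitrile, and analysed by LC/MS/MS in positive-ion MRM mode.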

Huh-7 = assay: Prodrug activation in human HuH7 cells assessed as compound triphosphate form at 10 uM after 24 hrs; conditions: huh-7, 24 h
[7] = Plasma clearance in beagle dog at 0.5 mg/kg, iv after 24 hrs by LC-MS/MS analysis; assay type: ADME, organism-based, Canis lupus familiaris; parameters: dose 0.5 mg/kg, route intravenous; how it was run: as §2
Syrian golden hamster [8] = assay: Prodrug activation in Golden Syrian hamster liver assessed as compound triphosphate form at 10 mg/kg, po […]; assay type: organism-based, Mesocricetus auratus; parameters: dose 10 mg/kg, route oral; conditions: in vivo; how it was run: as §1
Hepatocyte = assay: Prodrug activation in primary human hepatocytes assessed as compound triphosphate form at 10 uM after 1 hr; assay type: cell-based
How it was run: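 Primary human hepatocytes from two donors were grown confluent (0.88×10^6 cells/well) in Williams E medium with supplement. Cells were exposed to compound (10 µM) for 1 h, then drug-free medium for 23 h, and sampled during and after exposure. Cells were extracted in 70% methanol, dried, and resuspended in 1 mM ammonium phosphate pH 8.5. Triphosphate was quantified by LC/MS/MS. Two independent experiments were run in duplicate.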

[9] = Oral bioavailability in beagle dog at 1 mg/kg; assay type: ADME, organism-based, Canis lupus familiaris; conditions: in vivo; how it was run: as §2
[10] = Oral bioavailability in Sprague-Dawley rat; assay type: ADME, organism-based; conditions: in vivo
[11] = Volume of distribution in beagle dog at 0.5 mg/kg, iv after 24 hrs by LC-MS/MS analysis; assay type: ADME, organism-based, Canis lupus familiaris; parameters: dose 0.5 mg/kg, route intravenous; conditions: in vivo; how it was run: as §2
Syrian golden hamster [12] = assay: Prodrug activation in Golden Syrian hamster liver assessed as compound triphosphate form at 20 mg/kg, po after 4 to 24 hrs; assay type: organism-based, Mesocricetus auratus; parameters: dose 20 mg/kg, route oral; conditions: in vivo
Rattus norvegicus [13] = assay: Prodrug activation in Sprague-Dawley rat liver assessed as compound triphosphate form at 2 mg/kg, po after 4 to 24 hrs; assay type: organism-based; parameters: dose 2 mg/kg, route oral; conditions: in vivo

Structure (SMILES)	CC50 at 24 h [1]	IC50 (Hepatitis C virus [2])	EC50 (Hepatitis C virus [3])	remaining at 1 h, 10 µM (adenosine deaminase)	other results
C[C@@]1(O)[C@H](O)[C@@H](CO)O[C@H]1n1ccc(=O)[nH]c1=O	> 89 µM	1.32 µM	15.2 µM	–	–
C[C@@]1(O)[C@H](O)[C@@H](CO)O[C@H]1c1cnc2c(N)ncnn12	> 89 µM	2.1 µM	1.28 µM	55%	–
CC(C)(C)C(=O)SCCOP(=O)(OCCSC(=O)C(C)(C)C)OC[C@H]1O[C@@H](n2cnc3c(=O)[nH]c(N)nc32)[C@](C)(O)[C@@H]1O	–	–	0.05 µM	–	–
CC(C)(C)C(=O)SCCOP(=O)(OCCSC(=O)C(C)(C)C)OC[C@H]1O[C@@H](c2cnc3c(=O)[nH]c(N)nn23)[C@](C)(O)[C@@H]1O	–	–	9.54 µM	–	–
C[C@@]1(O)[C@H](O)[C@@H](CO)O[C@H]1n1cnc2c(=O)[nH]c(N)nc21 [2'-B-METHYL-GUANOSINE]	> 89 µM	0.25 µM	3.25 µM	–	–
C[C@@]1(O)[C@H](O)[C@@H](CO)O[C@H]1n1ccc(N)nc1=O	> 89 µM	0.73 µM	4.07 µM	–	–
C[C@@]1(O)[C@H](O)[C@@H](CO)O[C@H]1c1c[nH]c(=O)[nH]c1=O	> 89 µM	13.4 µM	> 89 µM	–	–
C[C@@]1(O)[C@H](O)[C@@H](CO)O[C@H]1n1cnc2c(N)ncnc21	66 µM	6.83 µM	0.35 µM	94%	clearance [4]: > 200 mL/min/kg
C[C@@]1(O)[C@H](O)[C@@H](CO)O[C@H]1c1cnc2c(=O)[nH]c(N)nn12	> 89 µM	0.19 µM	> 89 µM	–	–
C[C@@]1(O)[C@H](O)[C@@H](CO)O[C@H]1c1ccc2c(N)ncnn12	85 µM	0.31 µM	1.98 µM	100%	Drug metabolism (Rattus norvegicus [5]): Active; half-life [6]: > 7 h; Drug metabolism (Huh-7): Not Active; clearance [7]: 6.67 mL/min/kg; Drug metabolism (Syrian golden hamster [8]): Active; Drug metabolism (Hepatocyte): Active; bioavailability [9]: 70%; bioavailability [10]: 50%; Vd [11]: 1.66 L/kg
C[C@@]1(O)[C@H](O)[C@@H](CO)O[C@H]1n1ccc2c(N)ncnc21 [BETA-2'-C-METHYL-7-DEAZA-ADENOSINE]	> 89 µM	0.3 µM	0.08 µM	98%	Drug metabolism (Syrian golden hamster [12]): Active; Drug metabolism (Rattus norvegicus [13]): Active
C[C@@]1(O)[C@H](O)[C@@H](CO)O[C@H]1c1c[nH]c(N)nc1=O	> 89 µM	13.4 µM	> 89 µM	–	–
